inhibition, Activity and GI50 data for 3 molecules are collected here from ChEMBL document CHEMBL4622886, “Leucinostatins from Ophiocordyceps spp. and Purpureocillium spp. Demonstrate Selective Antiproliferative Effects in Cells Representing the Luminal Androgen Receptor Subtype of Triple Negative Breast Cancer” (2020).

Activity calls are given as the source filed them. The rule behind the calls is not given here. Numbered stars: 1 amine (or outer) side, 2 acyl side, 3 side chain; on linkers, the order of the positions; unused ones are H or OH. Square brackets hold non-standard residues; d marks the D form. Peptide text beside a SMILES is read from it. * marks the point of attachment. X1 = CCC(=O)C[C@@H](O)C[C@@H](C)C[C@H](N[*:1])C(=O)[*:2]; X2 = CCC(=O)/C=C/C[C@@H](C)C[C@H](N[*:1])C(=O)[*:2]; Hexenoyl(2E,4S-Me) = CC[C@H](C)/C=C/C(=O)*; Leu(3R-OH) = CC(C)[C@@H](O)[C@H](N)C(=O)O; NH((S)CH(Me)CH2NMe2) = C[C@@H](CN(C)C)N*; Pro(4S-Me) = C[C@@H]1CN[C@H](C(=O)O)C1; NH((S)CH(CH3)CH2NHMe) = CNC[C@H](C)N*; Aib = CC(C)(N)C(=O)O; βAla = NCCC(=O)O

Assay [1] deals with T1, mTORC1 (Homo sapiens) (UniProt P42345+Q8N122+Q9BVC4). In words: Inhibition of mTORC1 signalling in human MDA-MB-231 cells assessed as induction of AKT phosphorylation at S473 residue at 100 nM measured within 18 hrs by immunoblot analysis relative to control. It counts as cell-based. In outline: (§1)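 Cells were exposed to 100 nM compound or DMSO for 2, 6 or 18 h, then scraped and lysed with PMSF, Na3VO4 and protease inhibitors. Lysate (10 μg protein) ran on 10% Bis-Tris SDS-PAGE and went to PVDF. Blots were probed 1:1000 for phospho and total AKT (S473), S6K (T389), RPS6 (S235/236) and 4E-BP1 (T37/46), plus GAPDH. IRDye secondaries; infrared imaging; two independent experiments.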
T1 sequence (Q8N122 whole entry, looked up, other chains not shown): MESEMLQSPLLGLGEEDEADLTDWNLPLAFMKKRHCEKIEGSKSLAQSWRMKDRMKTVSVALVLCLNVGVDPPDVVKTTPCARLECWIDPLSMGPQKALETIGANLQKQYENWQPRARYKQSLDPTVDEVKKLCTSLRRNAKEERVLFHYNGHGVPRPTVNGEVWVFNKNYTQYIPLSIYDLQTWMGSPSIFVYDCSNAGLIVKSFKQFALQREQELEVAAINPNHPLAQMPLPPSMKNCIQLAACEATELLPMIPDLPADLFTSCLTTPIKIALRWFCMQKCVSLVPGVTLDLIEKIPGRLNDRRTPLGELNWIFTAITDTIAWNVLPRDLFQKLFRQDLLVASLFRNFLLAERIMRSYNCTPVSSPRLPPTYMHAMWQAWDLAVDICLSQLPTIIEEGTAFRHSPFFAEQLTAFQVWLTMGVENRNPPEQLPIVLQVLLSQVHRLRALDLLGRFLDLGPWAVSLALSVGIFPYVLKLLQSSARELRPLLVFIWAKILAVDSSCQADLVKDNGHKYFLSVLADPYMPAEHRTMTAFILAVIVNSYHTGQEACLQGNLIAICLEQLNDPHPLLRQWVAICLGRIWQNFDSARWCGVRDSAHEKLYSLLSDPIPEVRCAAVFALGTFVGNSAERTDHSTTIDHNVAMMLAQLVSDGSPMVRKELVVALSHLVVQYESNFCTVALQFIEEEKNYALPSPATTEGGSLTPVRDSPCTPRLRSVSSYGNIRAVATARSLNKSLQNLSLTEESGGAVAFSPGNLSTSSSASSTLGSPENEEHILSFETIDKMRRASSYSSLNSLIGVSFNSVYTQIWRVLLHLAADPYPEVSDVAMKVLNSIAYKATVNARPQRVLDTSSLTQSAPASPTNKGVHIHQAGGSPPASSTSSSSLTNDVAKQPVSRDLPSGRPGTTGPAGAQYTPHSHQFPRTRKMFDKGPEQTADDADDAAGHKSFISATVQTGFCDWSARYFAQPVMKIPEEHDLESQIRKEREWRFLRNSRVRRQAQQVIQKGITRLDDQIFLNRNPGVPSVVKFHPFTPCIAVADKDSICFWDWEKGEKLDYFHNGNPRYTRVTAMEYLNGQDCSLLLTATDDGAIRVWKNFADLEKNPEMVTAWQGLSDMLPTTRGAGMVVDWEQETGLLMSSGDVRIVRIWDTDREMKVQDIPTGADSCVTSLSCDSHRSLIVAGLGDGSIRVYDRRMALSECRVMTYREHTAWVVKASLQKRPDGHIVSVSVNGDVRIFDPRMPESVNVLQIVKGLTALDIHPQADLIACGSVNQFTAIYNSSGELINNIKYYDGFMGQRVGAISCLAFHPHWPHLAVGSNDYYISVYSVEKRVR
T1 sequence (Q9BVC4 whole entry, looked up, other chains not shown): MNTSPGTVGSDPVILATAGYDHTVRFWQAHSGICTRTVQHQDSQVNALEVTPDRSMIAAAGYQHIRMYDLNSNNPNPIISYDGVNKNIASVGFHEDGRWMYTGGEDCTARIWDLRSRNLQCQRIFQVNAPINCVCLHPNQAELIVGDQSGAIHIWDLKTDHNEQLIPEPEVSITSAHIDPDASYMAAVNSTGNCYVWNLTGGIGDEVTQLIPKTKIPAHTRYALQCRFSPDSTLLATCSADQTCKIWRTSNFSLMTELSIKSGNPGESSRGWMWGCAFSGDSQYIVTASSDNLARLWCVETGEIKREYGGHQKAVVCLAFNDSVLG
In general terms: Immunoblotting shows a protein as a band on a membrane.

Assay [2] addresses T1, mTORC1 (Homo sapiens). The experiment in a line: Inhibition of mTORC1 signalling in human MDA-MB-453 cells assessed as reduction in RPS6 phosphorylation at S235/236 residue at 100 nM measured at 2 hrs by immunoblot analysis. Format: cell-based. In outline: as §1
Assay [3] addresses T1, mTORC1 (Homo sapiens). In words: Inhibition of mTORC1 signalling in human MDA-MB-231 cells assessed as reduction in ribosomal protein S6 kinase phosphorylation at T389 residue at 100 nM measured after 2 to 18 hrs by immunoblot analysis relative to control. It counts as cell-based. The method, boiled down:
as §1

In assay [4] the test system is HCC1937. In words: Antiproliferative activity against human HCC1937 cells up to 100 nM incubated for 48 hrs by sulforhodamine B assay. It counts as functional, cell-based. In outline: (§2)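 Cells (RPMI-1640 with 5% FBS, 0.5% gentamicin; used within 4 months of thaw) were seeded at set densities, allowed to adhere, then treated 48 h with compound or DMSO vehicle. Cells were fixed and SRB-stained, with absorbance read at 560 nm. GI50 vs vehicle was taken by non-linear regression; three independent experiments, each in triplicate.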
In general terms: In SRB staining, fixed cells bind dye roughly in proportion to their protein.

Assay [5] deals with HCC1937. In words: Antiproliferative activity against human HCC1937 cells at >1 uM incubated for 48 hrs by sulforhodamine B assay. It counts as functional, cell-based. In outline:
as §2

Assay [6] has as its system MDA-MB-453. In words: Antiproliferative activity against human MDA-MB-453 cells at 0.01 to 100 nM incubated for 48 hrs by sulforhodamine B assay. Format: functional, cell-based. In outline:
(§3)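 IMEM with 5% FBS and 0.3% gentamicin; cells used within 4 months of thaw. After seeding at set densities and adhering, cells got compound or DMSO vehicle for 48 h, then were fixed and SRB-stained, with A560 read. GI50 (50% proliferation inhibition vs vehicle) came from non-linear regression of concentration-response curves; three independent experiments, each in triplicate.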

Assay [7] has as its system BT-549. In words: Antiproliferative activity against human BT549 cells at >1 uM incubated for 48 hrs by sulforhodamine B assay. Format: functional, cell-based. The method, boiled down:
as §2

Assay [8] relates to MDA-MB-231. In words: Antiproliferative activity against human MDA-MB-231 cells at > 1 uM incubated for 48 hrs by sulforhodamine B assay. It counts as functional, cell-based. The method, boiled down:
as §3

The target of assay [9] is T1, mTORC1 (Homo sapiens). In words: Inhibition of mTORC1 signalling in human MDA-MB-231 cells assessed as reduction in RPS6 phosphorylation at S235/236 residue at 100 nM measured after 2 to 18 hrs by immunoblot analysis relative to control. It counts as cell-based. The method, boiled down:
as §1

Assay [10] concerns the target T1, mTORC1 (Homo sapiens). The experiment in a line: Inhibition of mTORC1 signalling in human MDA-MB-453 cells assessed as reduction in RPS6 phosphorylation at S235/236 residue at 100 nM measured at 6 hrs by immunoblot analysis relative to control. Format: cell-based. The method, boiled down:
as §1

The test system of assay [11] is HCC1806. The experiment in a line: Antiproliferative activity against human HCC1806 cells up to 100 nM incubated for 48 hrs by sulforhodamine B assay. It counts as functional, cell-based. The method, boiled down:
as §2

For assay [12], the system named is BT-549. In words: Antiproliferative activity against human BT549 cells up to 100 nM incubated for 48 hrs by sulforhodamine B assay. It counts as functional, cell-based. In outline:
as §2

The target in assay [13] is T1, mTORC1 (Homo sapiens). The experiment in a line: Inhibition of mTORC1 signalling in human MDA-MB-231 cells assessed as reduction in 4E-BP1 phosphorylation at T37/46 residue at 100 nM measured after 2 hrs by immunoblot analysis. Format: cell-based. The method, boiled down: as §1
The target of assay [14] is T1, mTORC1 (Homo sapiens). The experiment in a line: Inhibition of mTORC1 signalling in human MDA-MB-453 cells assessed as induction of AKT phosphorylation at S473 residue at 100 nM measured within 18 hrs by immunoblot analysis relative to control. It counts as cell-based. In outline: as §1
For assay [15], the system named is MDA-MB-453. The experiment in a line: Antiproliferative activity against human MDA-MB-453 cells at > 1 uM incubated for 48 hrs by sulforhodamine B assay. It counts as functional, cell-based. In outline: as §3
Assay [16] has as its system SUM185PE. In words: Antiproliferative activity against human SUM185PE cells at 1 to 100 nM incubated for 48 hrs by sulforhodamine B assay. Format: functional, cell-based. The method, boiled down:
as §3

The test system of assay [17] is HCC1806. The experiment in a line: Antiproliferative activity against human HCC1806 cells at >1 uM incubated for 48 hrs by sulforhodamine B assay. Format: functional, cell-based. The method, boiled down: as §2
For assay [18], the target named is T1, mTORC1 (Homo sapiens). The experiment in a line: Inhibition of mTORC1 signalling in human MDA-MB-453 cells assessed as reduction in ribosomal protein S6 kinase phosphorylation at T389 residue at 100 nM measured within 2 hrs by immunoblot analysis relative to control. Format: cell-based. In outline: as §1
In assay [19] the test system is MDA-MB-453. In words: Antiproliferative activity against human MDA-MB-453 cells at 1 to 100 nM incubated for 48 hrs by sulforhodamine B assay. Format: functional, cell-based. The method, boiled down: as §3
Assay [20] concerns the target T1, mTORC1 (Homo sapiens). The experiment in a line: Inhibition of mTORC1 signalling in human MDA-MB-453 cells assessed as reduction in 4E-BP1 phosphorylation at T37/46 residue at 100 nM measured after 2 hrs by immunoblot analysis. Format: cell-based. In outline: as §1
The subject of assay [21] is SUM185PE. The experiment in a line: Antiproliferative activity against human SUM185PE cells at 0.01 to 100 nM incubated for 48 hrs by sulforhodamine B assay. Format: functional, cell-based. In outline: as §3
Assay [22] has as its system MDA-MB-231. In words: Antiproliferative activity against human MDA-MB-231 cells up to 100 nM incubated for 48 hrs by sulforhodamine B assay. Format: functional, cell-based. In outline: as §3
Assay [23] has as its system SUM185PE. In words: Antiproliferative activity against human SUM185PE cells incubated for 48 hrs by sulforhodamine B assay. It counts as functional. The method, boiled down:
as §3

Assay [24] relates to MDA-MB-453. The experiment in a line: Antiproliferative activity against human MDA-MB-453 cells incubated for 48 hrs by sulforhodamine B assay. Format: functional. Conditions: MDA-MB-453, 48 h. The method, boiled down: as §3
The target of assay [25] is T1, mTORC1 (Homo sapiens). Conditions: MDA-MB-453, 10 nM.
Assay [26] has as its target T1, mTORC1 (Homo sapiens). To be noted: MDA-MB-231, 10 nM.
Assay [27] deals with MDA-MB-231. The experiment in a line: Antiproliferative activity against human MDA-MB-231 cells incubated for 48 hrs by sulforhodamine B assay. It counts as functional. To be noted: MDA-MB-231, 48 h. In outline: as §3

For the molecule `CCC(=O)C[C@@H](O)C[C@@H](C)C[C@H](NC(=O)[C@@H]1C[C@H](C)CN1C(=O)/C=C/[C@@H](C)CC)C(=O)N[C@H](C(=O)NC(C)(C)C(=O)N[C@@H](CC(C)C)C(=O)N[C@@H](CC(C)C)C(=O)NC(C)(C)C(=O)NC(C)(C)C(=O)NCCC(=O)N[C@@H](C)CNC)[C@H](O)C(C)C` ({Hexenoyl(2E,4S-Me)}-[Pro(4S-Me)][X1][Leu(3R-OH)][Aib]LL[Aib][Aib][βAla]-{NH((S)CH(CH3)CH2NHMe)}), the inhibition result at mTORC1 (Homo sapiens) [1], on mTORC1 (Homo sapiens) [3], at mTORC1 (Homo sapiens) [9] and at mTORC1 (Homo sapiens) [13] was “inactive” throughout. The inhibition entry at mTORC1 (Homo sapiens) [2], with MDA-MB-453 [6], on mTORC1 (Homo sapiens) [14], at mTORC1 (Homo sapiens) [20] and in the assay with SUM185PE [21] was “Active” in each case. In addition, the result with HCC1937 [4], with HCC1806 [11], in the assay with BT-549 [12] and in the assay with MDA-MB-231 [22] was inactive. The result in the assay with HCC1937 [5], with BT-549 [7], with MDA-MB-231 [8], with MDA-MB-453 [15], in the assay on SUM185PE [16] and in the assay with HCC1806 [17] was Active. Further, the result in the assay on MDA-MB-453 [19] was Active. The inhibition at mTORC1 (Homo sapiens) [10] and at mTORC1 (Homo sapiens) [18] was 100% in each case.
As to `CO[C@H]1C[C@@H]2CC[C@@H](C)[C@@](O)(O2)C(=O)C(=O)N2CCCC[C@H]2C(=O)O[C@H]([C@H](C)C[C@@H]2CC[C@@H](O)[C@H](OC)C2)CC(=O)[C@H](C)/C=C(\C)[C@@H](O)[C@@H](OC)C(=O)[C@H](C)C[C@H](C)/C=C/C=C/C=C/1C` [SIROLIMUS], the figures for the GI50 in the assay on SUM185PE [23], in the assay on MDA-MB-453 [24] and in the assay on MDA-MB-231 [27] were 0.04 nM, 0.05 nM and greater than 100 nM, respectively. Further, the inhibition result at mTORC1 (Homo sapiens) [25] and at mTORC1 (Homo sapiens) [26] was “Active” in each case.
Take `CCC(=O)/C=C/C[C@@H](C)C[C@H](NC(=O)[C@@H]1C[C@H](C)CN1C(=O)/C=C/[C@@H](C)CC)C(=O)N[C@H](C(=O)NC(C)(C)C(=O)N[C@@H](CC(C)C)C(=O)N[C@@H](CC(C)C)C(=O)NC(C)(C)C(=O)NC(C)(C)C(=O)NCCC(=O)N[C@@H](C)CN(C)C)[C@H](O)C(C)C` ({Hexenoyl(2E,4S-Me)}-[Pro(4S-Me)][X2][Leu(3R-OH)][Aib]LL[Aib][Aib][βAla]-{NH((S)CH(Me)CH2NMe2)}): the outcome in the assay with HCC1937 [4], in the assay on HCC1806 [11], in the assay with BT-549 [12] and with MDA-MB-231 [22] was inactive. The result in the assay on HCC1937 [5], in the assay with BT-549 [7], in the assay on MDA-MB-231 [8], in the assay on MDA-MB-453 [15], with SUM185PE [16] and in the assay on HCC1806 [17] was Active. In the assay on MDA-MB-453 [19], the result was Active. For the same molecule, the GI50 in the assay with SUM185PE [23] is 4.4 nM; in the assay on MDA-MB-453 [24] it was 7.9 nM; in the assay on MDA-MB-231 [27], greater than 100 nM.

One may read the inhibition as the relative decrease from the control value, in per cent. Usually GI50 stands for the concentration at which growth is held to half of that of the control. Higher therefore signals less potent growth inhibition.
